Published values from different studies.
Compare with care: the assays were run in different laboratories.
Target: Tyrosine-protein kinase receptor TYRO3 (TYRO3, Homo sapiens, UniProt Q06418)

O=C1NC(=O)c2cc(Nc3ccc(F)cc3)c(Nc3ccc(F)cc3)cc21
remaining signal (cell-free assay; 0.5 µM): 94.8%

Cn1c2c(c3ccc(Cl)c(Cl)c31)C(C#N)C1(CCN(C(=O)OC(C)(C)C)CC1)NC2=O (racemic)
ΔTm (thermal stability, DSF; 10 µM): 0 °C

O=C(Nc1cnn(-c2csc(C(=O)NC3COC3)c2)c1)Nc1ccccc1Cl
remaining activity (enzyme activity, inhibitor; 5 µM): 75.4%

CC1CCCN1c1nccc(-c2cnn3ncccc23)n1 (centres unmarked)
remaining binding (binding; 1 µM): 79%

CC(C)(C)c1nc2c(s1)c1nc(N)ncc1c1ccc(NS(=O)(=O)c3c(F)cccc3F)c(F)c12
remaining activity (enzyme activity, inhibitor, radiometric; 1 µM): 91%

COc1cccc(CNC(=O)c2nc3scc(COCc4ccc(C(=O)O)cc4)c3c(=O)[nH]2)c1
remaining binding (cell-free assay, competition with immobilised ligand; 1 µM): 100%

Cc1cc(NC(=O)c2cccc3cc(-c4cccc5[nH]nc(N)c45)ccc23)ccc1F
activity vs control (enzyme activity, inhibitor; 0.1 µM): 99%

CCCS(=O)(=O)Nc1ccc(F)c(C(=O)c2c[nH]c3ncc(-c4ccc(Cl)cc4)cc23)c1F
inhibition (enzyme activity, inhibitor; 1 µM): < 10%

CCN(CC)CCNC(=O)c1c(C)[nH]c(/C=C2\C(=O)Nc3ccc(F)cc32)c1C
inhibition (cell-free assay; 10 µM): 95%

O=C(N1CCS(=O)(=O)CC1)N1C[C@H](c2ccc(OC(F)(F)F)cc2)C[C@H](c2nc(C3CC3)no2)C1
remaining binding (cell-free assay, competition with immobilised ligand; 1 µM): 98%

O=C1Nc2ccc(Cl)cc2C1=Cc1cc(Cl)c(O)c(Cl)c1
remaining signal (cell-free assay; 0.5 µM): 94.9%

CCCOc1ccc([C@H]2[C@H](C(=O)O)[C@@H](c3ccc4c(c3)OCO4)CN2CC(=O)Nc2c(CC)cccc2CC)cc1
remaining binding (cell-free assay, competition with immobilised ligand; 1 µM): 100%

CNC(=O)c1cc2c(Oc3ccc(NC(=O)C4(C(=O)Nc5ccc(F)cc5)CC4)cc3)ccnc2cc1OC
inhibition (enzyme activity, inhibitor, radiometric; 1 µM): 100%

Oc1cccc(-c2nc(N3CCOCC3)c3oc4ncccc4c3n2)c1
remaining signal (cell-free assay; 0.5 µM): 102%

COc1cc2ncnc(Nc3ccc(Oc4ccccc4)cc3C)c2cc1OC
inhibition (enzyme activity, inhibitor; 1 µM): 70%

C=CC(=O)Nc1cc(Nc2nccc(Nc3cc(Cl)c(F)cc3C(C)(C)O)n2)c(OC)cc1N1CC[C@@H](N(C)C)C1
inhibition (enzyme activity, inhibitor; 1 µM): 5%

Nc1ncnc2occ(-c3ccc(NC(=O)Nc4cc(C(F)(F)F)ccc4F)cc3)c12
remaining signal (cell-free assay; 20 µM): 2%

Cc1sc(C(=O)NC2COC2)cc1-n1cc(NC(=O)Nc2c(F)cccc2Cl)cn1
remaining activity (enzyme activity, inhibitor; 10 µM): 98.8%

Cn1c2c(Cl)c(Cl)ccc2c2cn[nH]c(=O)c21
ΔTm (thermal stability, DSF; 10 µM): 1 °C

CCS(=O)(=O)c1cc2cc(C[C@@](O)(CC(C)(C)c3ccc(F)cc3C(N)=O)C(F)(F)F)[nH]c2cn1
remaining binding (cell-free assay, competition with immobilised ligand; 1 µM): 92%

Cn1c2c(c3ccc(Cl)c(Cl)c31)C(C#N)C1(CCNCC1)NC2=O (racemic)
ΔTm (thermal stability, DSF; 10 µM): -0.4 °C

Cn1cc(Cl)c2c(Oc3c(F)cc(Nc4cc(Cl)nc(N)n4)cc3F)ccnc21
remaining binding (cell-free assay, competition with immobilised ligand; 0.1 µM): 80%

CN1CC(Oc2cnc(C#N)cc2-c2ccn3nc(NC(=O)C4CC4)cc3c2)C1
inhibition (enzyme activity, inhibitor; 1 µM): -2%

Cc1c[nH]c2nccc(Oc3c(F)cc(Nc4cc(Cl)nc(N)n4)cc3F)c12
remaining binding (cell-free assay, competition with immobilised ligand; 0.1 µM): 100%

Cc1ccc(C(=O)Nc2ccc(CN3CCN(C)CC3)c(C(F)(F)F)c2)cc1C#Cc1cnc2cccnn12
remaining signal (cell-free assay; 23.5 nM): 73%

O=C1CCc2cc(Nc3cc(OC4CCOCC4)c([N+](=O)[O-])cc3Cl)ccc2N1
remaining binding (cell-free assay, competition with immobilised ligand; 1 µM): 100%

Cn1c2c(Cl)c(Cl)ccc2c2cc(N)[nH]c(=O)c21
ΔTm (thermal stability, DSF; 10 µM): 1.1 °C

CCCCN(CCCC)C(=O)CN1C[C@@H](c2cc(OC)c3c(c2)OCO3)[C@H](C(=O)O)[C@H]1CC(C)(C)CCC
remaining binding (cell-free assay, competition with immobilised ligand; 1 µM): 97.1%

Cc1ccc(Nc2nccc(N(C)c3ccc4c(C)n(C)nc4c3)n2)cc1S(N)(=O)=O
inhibition (cell-free assay; 10 µM): 55%
